{
  "source": "paper PMC8336483",
  "about": "(Chemical Science, 2021)",
  "test_system": "MDA-MB-231 cells",
  "type": "cell-based, human",
  "conditions": "1 h incubation",
  "how_it_was_run": "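MDA-MB-231 cells incubated 1 h with fluorescent conjugates or linker-functionalised fluorescein, then analysed by fluorescence correlation spectroscopy in the cytoplasm. Probe hydrodynamic radii and cytoplasmic viscosity were first determined by FCS. Cytoplasmic diffusion coefficients came from autocorrelation curves and were compared with values predicted for free diffusion using a cytoplasm viscosity model.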",
  "data": [
    {"substance": "FAM-PEG", "values": [
      {"measurement": "FCS autocorrelation of fluorescence signal in cells", "result": "no autocorrelation of fluorescence signal was detected"}
    ]}
  ]
}
